Four compounds from ChEMBL document CHEMBL3817731, “Synthesis and investigation of novel benzimidazole derivatives as antifungal agents” (Bioorg Med Chem, 2016) can be followed below.

The subject of series [1] is Candida albicans. Briefly: Antifungal activity against Candida albicans ATCC MYA-90819 after 48 hrs by CLSI M27-A3 method. Particulars: ATCC MYA-90819, 48 h. It is filed as functional.
Another series deals with Candida parapsilosis. The series can be described thus: Antifungal activity against Candida parapsilosis ATCC 22019 after 48 hrs by CLSI M27-A3 method. In kind it is functional. Particulars: Lodderomyces parapsilosis, ATCC 22019, 48 h.
In series [2] the test system is Candida albicans. The series can be described thus: Fungicidal activity against Candida albicans ATCC 64124 assessed as reduction in fungal population at 2 times MIC after 24 to 48 hrs by time kill assay. It is filed as functional.
The next series deals with Pichia kudriavzevii. Briefly: Antifungal activity against Candida krusei ATCC 6258 after 48 hrs by CLSI M27-A3 method. In kind it is functional. Particulars: ATCC 6258, 48 h.
For another series, the system named is Aspergillus terreus. Briefly: Antifungal activity against Aspergillus terreus ATCC MYA3633 after 48 hrs by CLSI M38-A2 method. The note with it: ATCC MYA3633, 48 h. It is filed as functional.
Series [3] deals with Candida albicans. Briefly: Antifungal activity against Candida albicans ATCC MYA-1003 after 48 hrs by CLSI M27-A3 method. It is filed as functional. Particulars: ATCC MYA-1003, 48 h.
The subject of series [4] is Candida albicans. Briefly: Antifungal activity against Candida albicans ATCC MYA-2876 after 48 hrs by CLSI M27-A3 method. It is filed as functional. Particulars: ATCC MYA-2876, 48 h.
In series [5] the test system is Candida albicans. Briefly: Antifungal activity against Candida albicans ATCC 10231 after 48 hrs by CLSI M27-A3 method. In kind it is functional. Particulars: ATCC 10231, 48 h.
The test system of series [6] is Candida albicans. Briefly: Fungicidal activity against Candida albicans ATCC 64124 assessed as reduction in fungal population at MIC after 9 hrs by time kill assay. In kind it is functional.
Series [7] has as its system Candida albicans. Briefly: Antifungal activity against Candida albicans ATCC MYA-2310 after 48 hrs by CLSI M27-A3 method. The note with it: ATCC MYA-2310, 48 h. It is filed as functional.
Series [8] deals with Candida albicans. The series can be described thus: Antifungal activity against Candida albicans ATCC 64124 after 48 hrs by CLSI M27-A3 method. The note with it: ATCC 64124, 48 h. In kind it is functional.
The subject of series [9] is Candida albicans. The series can be described thus: Antifungal activity against Candida albicans ATCC MYA-1237 after 48 hrs by CLSI M27-A3 method. In kind it is functional. The note with it: ATCC MYA-1237, 48 h.
Series [10] deals with Candida albicans. Briefly: Induction of ROS production in Candida albicans ATCC 10231 at 1 to 2 times MIC after 1 hr by DCFH-DA probe based fluorescence microscopy. In kind it is functional, organism-based.
In another series the test system is Nakaseomyces glabratus. Briefly: Antifungal activity against Candida glabrata ATCC 2001 after 48 hrs by CLSI M27-A3 method. It is filed as functional. Particulars: CBS 138, 48 h.
The next series concerns Aspergillus nidulans. Briefly: Antifungal activity against Aspergillus nidulans ATCC 38163 after 48 hrs by CLSI M38-A2 method. Particulars: ATCC 38163, 48 h. It is filed as functional.
The next series deals with Aspergillus flavus. The series can be described thus: Antifungal activity against Aspergillus flavus ATCC MYA-3631 after 48 hrs by CLSI M38-A2 method. It is filed as functional. Particulars: ATCC MYA-3631, 48 h.
A further series concerns A549. The series can be described thus: Cytotoxicity against human A549 cells assessed as reduction in cell survival after 24 hrs by resazurin assay. It is filed as cell-based. The note with it: A549, 24 h. A digest of the protocol:
(§1)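 Human A549 cells treated 24 h; BEAS 2B cells treated 6 h or 24 h. DMSO-treated cells served as negative control and Triton X-treated cells as positive control. Read-out was cell survival.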
On the technique in general: The colour change of resazurin is a common sign of viable cells or microbes.

The nature of series [11]: Cytotoxicity against human BEAS2B cells assessed as reduction in cell survival after 24 hrs by resazurin assay. Particulars: BEAS-2B. In kind it is cell-based. The method, boiled down:
as §1

The subject of series [12] is Candida albicans. The series can be described thus: Fungistatic activity against Candida albicans ATCC 64124 assessed as reduction in fungal population at MIC upto 24 hrs by time kill assay. In kind it is functional, organism-based.
Series [13] in a line: Cytotoxicity against human BEAS2B cells assessed as reduction in cell survival after 6 hrs by resazurin assay. It is filed as cell-based. The note with it: beas-2b. The method, boiled down: as §1
Series [14] relates to Candida albicans. Briefly: Fungistatic activity against Candida albicans ATCC 64124 assessed as reduction in fungal population at MIC after 24 hrs by time kill assay.
Series [15] concerns Candida albicans. Briefly: Induction of ROS production in Candida albicans ATCC 10231 at 8 to 16 ug/ml after 1 hr by DCFH-DA probe based fluorescence microscopy. In kind it is functional, organism-based. A digest of the protocol:
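C. albicans ATCC 10231 yeast cells exposed to drug at 8 and 16 µg/mL for 1 h at 35 °C, alongside untreated and AmB controls. Cells were then stained with DCFH-DA (20 µg/mL) for 30 min in the dark. Intracellular ROS was visualised by fluorescence microscopy.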

One may read the MIC as the lowest concentration found to suppress growth. Lower therefore signals a more susceptible organism. One may read the IC50 as the midpoint of a concentration-inhibition curve.

Values after ≈ are worked out from the molar mass of the structure shown. Active and inactive are the calls of the source. No cut-off for these calls is given here.

Take `C[C@@H]1[C@H](O)[C@@H](C)/C=C/C=C/C=C/C=C/C=C/C=C/C=C/[C@H](O[C@@H]2O[C@H](C)[C@@H](O)[C@H](N)[C@@H]2O)C[C@@H]2O[C@](O)(C[C@@H](O)C[C@@H](O)[C@H](O)CC[C@@H](O)C[C@@H](O)CC(=O)O[C@H]1C)C[C@H](O)[C@H]2C(=O)O` [AMPHOTERICIN B]: the MIC came out at 0.975 µg/mL (≈ 1.06 µM) against Candida albicans [1]; 1.95 µg/mL (≈ 2.11 µM) with Candida parapsilosis; 3.9 µg/mL (≈ 4.22 µM) in the series on Pichia kudriavzevii; 3.9 µg/mL (≈ 4.22 µM) with Aspergillus terreus; 3.9 µg/mL (≈ 4.22 µM) against Candida albicans [3]; 1.95 µg/mL (≈ 2.11 µM) in the series with Candida albicans [4]. The minimal inhibitory concentration (MIC) was 3.9 µg/mL (≈ 4.22 µM) against Candida albicans [5]; 1.95 µg/mL (≈ 2.11 µM) against Candida albicans [7]; 3.9 µg/mL (≈ 4.22 µM) in the series on Candida albicans [8]; 3.9 µg/mL (≈ 4.22 µM) in the series with Candida albicans [9]; 1.95 µg/mL (≈ 2.11 µM) with Nakaseomyces glabratus. Also, the result with Candida albicans [2], in the series with Candida albicans [6] and in the series on Candida albicans [10] was Active.

With `CCOc1ccc(-c2nc3cc(-c4nc5cc(N6CCN(C)CC6)ccc5[nH]4)ccc3[nH]2)cc1`, the minimal inhibitory concentration (MIC) was 7.8 µg/mL (≈ 17.2 µM) in the series on Candida albicans [1]; 3.9 µg/mL (≈ 8.62 µM) in the series on Aspergillus nidulans; 3.9 µg/mL (≈ 8.62 µM) in the series on Candida parapsilosis; 31.2 µg/mL (≈ 68.9 µM) in the series on Aspergillus flavus; 7.8 µg/mL (≈ 17.2 µM) with Pichia kudriavzevii; 7.8 µg/mL (≈ 17.2 µM) against Aspergillus terreus. Further, the MIC against Candida albicans [3] was found to be 15.6 µg/mL (≈ 34.5 µM); in the series with Candida albicans [4], 7.8 µg/mL (≈ 17.2 µM); against Candida albicans [5], 7.8 µg/mL (≈ 17.2 µM); in the series with Candida albicans [7], 7.8 µg/mL (≈ 17.2 µM); in the series with Candida albicans [8] it was 7.8 µg/mL (≈ 17.2 µM); with Candida albicans [9] it was 7.8 µg/mL (≈ 17.2 µM). The compound further gave an MIC with Nakaseomyces glabratus of 7.8 µg/mL (≈ 17.2 µM). Besides, the Activity is recorded as 5 log10CFU with Candida albicans [2], “Non-toxic” in [13] and 1 log10CFU in the series on Candida albicans [14]. Moreover, the figures for the concentration for half-maximal inhibition (IC50) (with A549; in [11]) were 0.98 µg/mL (≈ 2.17 µM) and 1.95 µg/mL (≈ 4.31 µM), respectively. The result with Candida albicans [10] and with Candida albicans [12] was Active.

Consider `CCCCCCCCCCCCN1CCN(c2ccc3nc(-c4ccc5nc(-c6ccc(O)cc6)[nH]c5c4)[nH]c3c2)CC1`, for which the MIC with Candida albicans [1], against Aspergillus nidulans, with Candida parapsilosis, in the series on Aspergillus flavus, against Pichia kudriavzevii and against Aspergillus terreus was above 31.2 µg/mL throughout. The MIC against Candida albicans [3], with Candida albicans [4], against Candida albicans [5], against Candida albicans [7], with Candida albicans [8] and against Candida albicans [9] was above 31.2 µg/mL in each case. For the same compound, the minimal inhibitory concentration (MIC) in the series with Nakaseomyces glabratus was above 31.2 µg/mL. The result in the series with Candida albicans [15] was inactive.

Turning to `CN1CCN(c2ccc3[nH]c(-c4ccc5[nH]c(-c6ccc(O)cc6)nc5c4)nc3c2)CC1` [HOECHST 33258], the MIC was determined as 7.8 µg/mL (≈ 18.4 µM) in the series on Candida albicans [1]; 1.95 µg/mL (≈ 4.59 µM) with Aspergillus nidulans; 0.975 µg/mL (≈ 2.3 µM) in the series with Candida parapsilosis; 31.2 µg/mL (≈ 73.5 µM) against Aspergillus flavus; 7.8 µg/mL (≈ 18.4 µM) in the series with Candida albicans [3]; 7.8 µg/mL (≈ 18.4 µM) against Candida albicans [4]. The MIC in the series on Candida albicans [7] amounted to 3.9 µg/mL (≈ 9.19 µM); in the series on Candida albicans [9], 3.9 µg/mL (≈ 9.19 µM); with Nakaseomyces glabratus it was 0.975 µg/mL (≈ 2.3 µM). Moreover, the Activity is recorded as 5 log10CFU in the series on Candida albicans [2], “Non-toxic” in series [13] and 1 log10CFU in the series on Candida albicans [14]. Further, the half-maximal inhibitory concentration (IC50) (in the series on A549; in series [11]) was at least 31.2 µg/mL each time. Besides, the outcome with Candida albicans [10] and in the series on Candida albicans [12] was Active.
